MEKK2wt PB1 HTS: modulators of MEK5 binding to wildtype MEKK2, primary screen, biochemical, multiplex bead flow cytometry, Alexa488-MEK5; Alexa488-MEK5 binding to MEKK2 WT; actives lie on both sides; actives 1.1% (n = 290,000); Mitogen-activated protein kinase kinase kinase 2 (Homo sapiens), Q9Y2U5; binding response (% of control), % at 10 µM; in the data active = binding response below about 67% or above about 130%
MEKK3 PB1 HTS: modulators of MEKK3-MEK5 PB1 binding, primary screen, biochemical, wildtype MEKK3, multiplex bead flow cytometry, Alexa488-MEK5; binding response (% of control), % at 10 µM; AID 1529, 2009; bead-based flow cytometry, Alexa488-MEK5 binding to MEKK3; actives lie on both sides; 0 = blocked by unlabeled MEK5, 100 = vehicle; Mitogen-activated protein kinase kinase kinase 3 (Homo sapiens), Q99759; actives 1.4% (n = 290,000);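 active = binding response more than 3 SD above or below the average of its plate-row segment, actives on both sides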;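 note: Alexa488 bead fluorescence after subtracting the streptavidin-only scavenger bead signal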
ATG4B inhibitor: ATG4B protease inhibitors, primary screen, biochemical, fluorescence, uHTS; inhibition, % at 8.33 µM; actives 0.51% (n = 340,000); Cysteine protease ATG4B (Homo sapiens), Q9Y4P1; ATG4B cleavage of LC3-PLA2, NBD-HPC fluorescence, 1 h; in the data active = inhibition above about 40%
Beta2AR agonist: beta2AR agonists driving receptor internalization, primary screen, cell-based, FAP fluorogen, flow cytometry. actives 0.43% (n = 340,000). response, % (concentration not given with the values). AID 504454, 2011. Am2.2-beta2AR cells. Beta-2 adrenergic receptor (Homo sapiens), P07550;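 active = response above a set limit, near 3 SD of response in nonfluorescent compounds, cut at about 42% in these data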
Target sequence (P07550 whole entry, looked up): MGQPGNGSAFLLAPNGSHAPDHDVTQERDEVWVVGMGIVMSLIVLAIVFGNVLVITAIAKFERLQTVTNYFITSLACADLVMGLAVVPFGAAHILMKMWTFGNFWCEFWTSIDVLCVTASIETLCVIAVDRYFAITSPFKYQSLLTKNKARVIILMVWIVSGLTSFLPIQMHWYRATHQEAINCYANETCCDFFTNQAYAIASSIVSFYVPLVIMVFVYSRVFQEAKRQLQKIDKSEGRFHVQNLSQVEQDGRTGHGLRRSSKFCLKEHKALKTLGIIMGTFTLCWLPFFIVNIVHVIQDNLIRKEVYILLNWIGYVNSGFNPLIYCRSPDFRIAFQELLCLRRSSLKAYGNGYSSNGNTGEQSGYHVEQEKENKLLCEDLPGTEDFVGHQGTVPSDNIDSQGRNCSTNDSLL
Dynein cargo inh: inhibitors of GR-EGFP nuclear translocation, primary screen, dynein cargo transport inhibitor project, imaging, high-content, 3617.4 mouse cells; test concentration mostly 20 µM; stimulated with dexamethasone, 1 µM; active compounds read low; AID 1381, 2008; actives 0.47% (n = 220,000); z-score, hits read low;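 active = plate z-score of nuclear minus cytoplasmic receptor signal below a set negative limit, without overly bright fluorescence or cell loss, cut at about -3.5 in these data, passing the limit was not always enough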;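 note: z-score of nuclear minus cytoplasmic ring GR-EGFP intensity difference per well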
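Buffer or medium: tet-free medium with charcoal-stripped serum / Also added: dexamethasone agonist, 1.0 µM final, for 30 min / Timing: induction 48 h, compound 1 h, agonist 30 min / Measured by: high-content fluorescence imaging after fixation / Read-out: nuclear-to-cytoplasmic GR-EGFP distribution per well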
MEKK2 mut-MEK5: MEK5 binding signal on mutant MEKK2 PB1, primary screen, biochemical, multiplex bead flow cytometry, Alexa488-MEK5; Alexa488-MEK5 binding to MEKK2 mutant; percent response, % at 10 µM; actives 0.35% (n = 290,000); AID 1530, 2009; in the data active = percent response above about 24%, passing the limit was not always enough
ATG4B conf: ATG4B protease inhibitors, retest, confirmation, biochemical, fluorescence, single concentration. AID 504757, 2011. shares compounds with ATG4B inhibitor. actives 92% (n = 320). ATG4B protease fluorescent substrate cleavage assay. inhibition, % at 8.33 µM; in the data active = inhibition above about 39%
PLA2 ctr: PLA2 enzyme inhibition, counter-screen for ATG4B inhibitor project, biochemical, single concentration, uHTS hits | inhibition, % at 8.33 µM | actives 66% (n = 1,600) | purified PLA2, NBD-C6-HPC fluorescence, 45 min | shares compounds with ATG4B inhibitor; in the data active = inhibition above about 50%
Target sequence (P04054 whole entry, looked up): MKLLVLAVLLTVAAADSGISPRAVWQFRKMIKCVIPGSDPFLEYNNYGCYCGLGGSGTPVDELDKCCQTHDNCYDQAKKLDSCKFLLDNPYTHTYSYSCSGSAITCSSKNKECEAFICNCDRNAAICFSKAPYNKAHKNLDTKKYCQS
* hit, by the source's call; nt = no result shown; ! = not active in a repeat. Rows were chosen to be rich in hits. Some 2.9% of all compounds tested hit in one or more screens of this group.

SMILES	MEKK2wt PB1 HTS	MEKK3 PB1 HTS	ATG4B inhibitor	Beta2AR agonist	Dynein cargo inh	MEKK2 mut-MEK5	PLA2 ctr	others
CC(=O)Nc1ccc(N2C(=O)CC(Sc3nc(C)cc(C)n3)C2=O)cc1 (stereo not drawn)	107	105	4	-8	nt	4	nt
Cc1ccccc1CNC(=O)c1ccc(CSCc2ccccc2)cc1	100	106	49*	3	-0.12	0	68*
COc1cc2c(cc1OC)C(=O)N1[C@H]3c4cc(Cl)ccc4OC[C@@H]3[C@H](c3ccccc3)[C@]1(C)C(=O)N2	nt	nt	-9	8	nt	nt	nt
Cc1cc(C(C)(C)C)ccc1OCCCCN1CCCC1	105	102	14	3	-0.69	-1	nt
COCCCNC(=S)N1CCN(c2nc(C)nc3sc4c(c23)CCCC4)CC1	105	107	47*	1	nt	1	63*
CCC(C)c1ccccc1NC(=O)COC(=O)c1ccc2[nH]c3c(c2c1)CCCC3 (stereo not drawn)	113	98	42*	-9	1.2	-1	57*
Cc1ccc(S(=O)(=O)Nc2ccccc2N(C)S(=O)(=O)c2ccc(C)cc2)cc1	nt	nt	6	-10	nt	nt	nt
O=c1c(-c2c(O)cc(O)c3c2O[C@H](c2ccc(O)cc2)CC3)c(-c2ccc(O)cc2)oc2cc(O)cc(O)c12	nt	nt	-6	4	nt	nt	nt
CCC(NC(=S)NCc1ccc(F)cc1)c1ccc(C(C)C)cc1 (stereo not drawn)	116	104	54*	17	nt	5	77*
O=C(CNCC1CCCCC1)Nc1ccccc1N1CCCCC1	109	97	41*	-3	0.099	3	39	ATG4B conf=65*
Cc1ccc(N2C(=O)C3C(C2=O)N2CCCN2C3c2ccccc2)cc1C (stereo not drawn)	99	101	3	-9	0.052	0	nt
O=C1c2ccccc2C(=O)N1c1nc(-c2cccs2)cs1	93	101	59*	11	-1	-5	64*
O=C(NCc1ccccc1Cl)c1cccc(NC(=O)c2ccccc2)c1	105	101	48*	8	0.0074	16	53*
NC(=O)C1CCN(c2nc(-c3cc4ccccc4o3)cs2)CC1	nt	nt	45*	-5	nt	nt	49
Nc1nonc1C(=O)N/N=C/c1cc(Br)ccc1O	93	101	-2	-3	-0.74	-10	nt
CC12CCC3c4ccc(O)cc4CCC3C1CC(=NO)C2O (stereo not drawn)	nt	nt	7	18	nt	nt	nt
COc1c2c(nc3occc13)C(CC=C(C)C)(OC)C(O)CC2 (stereo not drawn)	101	93	-8	3	-0.46	2	nt
CC(O)CNc1nc2sc3c(c2c(=O)n1CCc1ccccc1)CCCCC3 (stereo not drawn)	106	105	41*	5	0.003	0	55*
COc1ccc(C2=CC3=C(Br)C(=O)C(C)(OC(=O)C4CCCC4)C(=O)C3=CO2)cc1 (stereo not drawn)	95	88	65*	21	-0.0047	1	81*
C=C(C)CCC(C)N1CCC(n2nccc2NC(=O)CCCc2ccccc2)CC1 (stereo not drawn)	111	99	22	3	nt	5	nt
CCCCn1c2ccccc2c2cc(CC(N)=O)ccc21	97	99	62*	2	-0.65	1	74*
CC(Sc1nc(-c2ccccc2)cc(C(F)(F)F)n1)C(=O)NCCN1CCOCC1 (stereo not drawn)	90	90	-13	-23	-0.29	-2	nt
CC(=O)N(C(C)=O)N1C(=O)/C(=C/c2ccc(Cl)cc2)SC1=S	88	92	68*	31	-0.53	-7	57*
C#CCOCCOCCOCCNc1nc(N2CCN(C(=O)[C@H](CCCCN)n3cc([C@@H](N)C(C)CC)nn3)CC2)nc(N2CCN(C(=O)[C@H](Cc3cc4ccccc4[nH]3)n3cc([C@@H](N)C(C)CC)nn3)CC2)n1 (stereo partly drawn)	nt	nt	12	5	nt	nt	nt
COc1ccc(OC)c(/C=C2\S/C(=N/NC(=O)c3ccc4ccccc4c3)NC2=O)c1	111	101	79*	5	-0.096	16	83*
SMILES	MEKK2wt PB1 HTS	MEKK3 PB1 HTS	ATG4B inhibitor	Beta2AR agonist	Dynein cargo inh	MEKK2 mut-MEK5	PLA2 ctr	others
Cc1nn(-c2ccccc2)c(Cl)c1/C=N/Nc1ccc(S(=O)(=O)Nc2ccccc2C(=O)O)cc1[N+](=O)[O-]	nt	nt	67*	8	-0.66	nt	47
CCN(c1ccccc1)S(=O)(=O)c1ccc(Oc2ccccc2)c(N)c1	nt	nt	15	-2	nt	nt	nt
O=C1Nc2ccccc2C1=Nc1ccc(F)cc1	108	101	4	-2	nt	9	nt
Cc1ccc(NC(=S)NCc2ccccc2)cc1S(=O)(=O)N1CCCCC1	105	111	57*	-2	0.003	-9	75*
Cc1cc(NCc2ccc(F)cc2Cl)n2nnnc2n1	103	105	48*	1	-0.24	8	48	ATG4B conf=70*
CC(=O)NC1=CC(=C[N+](=O)[O-])C=C1O	nt	nt	12	-9	nt	nt	nt
CCc1nc(N2CCC(C)CC2)c2oc3ccccc3c2n1	101	102	57*	-1	3.7	3	68*
Cn1c(=O)[nH]c(=O)c2c1nc(N1CCOCC1)n2CCc1ccccc1	99	102	-10	-5	-0.1	1	nt
COC(=O)CCC(=O)OC1(C)C(=O)C2=COC(c3ccc(OC)cc3)=CC2=C(Br)C1=O (stereo not drawn)	91	95	51*	nt	-0.31	-5	57*
CN(Cc1ccccc1)Cc1ccccc1C(O)c1ccccc1 (stereo not drawn)	nt	nt	11	0	nt	nt	nt
COc1cccc(/C=N/NC(=O)c2[nH]c(C)c(C(=O)N/N=C/c3cccc(OC)c3O)c2C)c1O	108	102	62*	24	0.12	6	24	ATG4B conf=33
Cc1ccccc1C(=O)N1CCC(C(=O)OCc2ccccc2Cl)CC1	nt	nt	-1	-3	nt	nt	nt
O=c1c2ccccc2nc(SCc2cn3ccsc3n2)n1-c1ccccc1	100	101	60*	-7	0.57	2	73*
COC(=O)c1cc(C(=O)OC)cc(N2C(=O)CC(NNC(=O)c3ccccc3Br)C2=O)c1 (stereo not drawn)	92	94	-4	8	0.24	1	nt
O=C(O)c1cc(S(=O)(=O)NC(Cc2c[nH]c3ccccc23)C(=O)O)ccc1Cl (stereo not drawn)	98	102	-1	7	nt	-2	nt
